Data reported in ChEMBL document CHEMBL5058577, “EUbOPEN Chemogenomics Library 2 (Multiplex)” (2022).

Test system: Fibroblast
Experiment: Multiplex assay against human fibroblast
Assay type: toxicity, cell-based
Summary of the method: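 Cells were classed with CellPathfinder machine-learning gating, first as Hoechst high-intensity objects or normal cells, then (normal cells) as healthy, pyknosed or fragmented nuclei, and finally (pyknosed cells) as mitotic or apoptotic. Staining of live cells at seeding used Hoechst33342, BioTracker Green Microtubule Cytoskeleton Dye, MitoTracker Red and Annexin V Alexa Fluor 680, with imaging on a CQ1 microscope at 37°C and 5% CO2 after compound addition. Tubulin, mitochondrial-mass and membrane-permeability phenotypes are per cents of healthy-nucleus cells.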

[1] = 12 h, 1 µM, compound concentration 1 uM, replicate 1
[2] = 12 h, 1 µM, compound concentration 1 uM, replicate 2
[3] = 12 h, 10 µM, compound concentration 10 uM, replicate 1
[4] = 12 h, 10 µM, compound concentration 10 uM, replicate 2
[5] = 24 h, 1 µM, compound concentration 1 uM, replicate 1
[6] = 24 h, 1 µM, compound concentration 1 uM, replicate 2
[7] = 24 h, 10 µM, compound concentration 10 uM, replicate 1
[8] = 24 h, 10 µM, compound concentration 10 uM, replicate 2
[9] = 48 h, 1 µM, compound concentration 1 uM, replicate 1
[10] = 48 h, 1 µM, compound concentration 1 uM, replicate 2
[11] = 48 h, 10 µM, compound concentration 10 uM, replicate 1
[12] = 48 h, 10 µM, compound concentration 10 uM, replicate 2

S=C(NCCCc1c[nH]cn1)NCCCN(Cc1ccc(Cl)c(Cl)c1)c1ccc(Br)cn1
Population Apoptotic (%) [1]: 40%
Population Fragmented Nuclei (%) [1]: 13%
Population Healthy Nuclei (%) [1]: 71%
Population Hoechst High Intensity Objects (%) [1]: 5%
Population Membrane Permeable-Phenotype (%) [1]: 1%
Population Mitochondria Different-Phenotype (%) [1]: 5%
Population Mitotic Cells (%) [1]: 60%
Population Normal (%) [1]: 94%
Population Pyknosed Nuclei (%) [1]: 14%
Population Tubulin-Different-Phenotype (%) [1]: 26%
Total Cell Count [1]: 142
Population Apoptotic (%) [2]: 31%
Population Fragmented Nuclei (%) [2]: 30%
Population Healthy Nuclei (%) [2]: 50%
Population Hoechst High Intensity Objects (%) [2]: 4%
Population Membrane Permeable-Phenotype (%) [2]: 5%
Population Mitochondria Different-Phenotype (%) [2]: 6%
Population Mitotic Cells (%) [2]: 68%
Population Normal (%) [2]: 95%
Population Pyknosed Nuclei (%) [2]: 18%
Population Tubulin-Different-Phenotype (%) [2]: 37%
Total Cell Count [2]: 181
Population Apoptotic (%) [3]: 47%
Population Fragmented Nuclei (%) [3]: 27%
Population Healthy Nuclei (%) [3]: 56%
Population Hoechst High Intensity Objects (%) [3]: 3%
Population Membrane Permeable-Phenotype (%) [3]: 0%
Population Mitochondria Different-Phenotype (%) [3]: 15%
Population Mitotic Cells (%) [3]: 52%
Population Normal (%) [3]: 96%
Population Pyknosed Nuclei (%) [3]: 16%
Population Tubulin-Different-Phenotype (%) [3]: 89%
Total Cell Count [3]: 220
Population Apoptotic (%) [4]: 52%
Population Fragmented Nuclei (%) [4]: 34%
Population Healthy Nuclei (%) [4]: 53%
Population Hoechst High Intensity Objects (%) [4]: 5%
Population Mitochondria Different-Phenotype (%) [4]: 10%
Population Mitotic Cells (%) [4]: 47%
Population Normal (%) [4]: 94%
Population Pyknosed Nuclei (%) [4]: 12%
Total Cell Count [4]: 279
Population Apoptotic (%) [5]: 69%
Population Fragmented Nuclei (%) [5]: 15%
Population Healthy Nuclei (%) [5]: 74%
Population Hoechst High Intensity Objects (%) [5]: 4%
Population Membrane Permeable-Phenotype (%) [5]: 2%
Population Mitochondria Different-Phenotype (%) [5]: 2%
Population Mitotic Cells (%) [5]: 30%
Population Normal (%) [5]: 95%
Population Pyknosed Nuclei (%) [5]: 9%
Population Tubulin-Different-Phenotype (%) [5]: 28%
Total Cell Count [5]: 137
Population Apoptotic (%) [6]: 23%
Population Fragmented Nuclei (%) [6]: 30%
Population Healthy Nuclei (%) [6]: 57%
Population Hoechst High Intensity Objects (%) [6]: 1%
Population Mitochondria Different-Phenotype (%) [6]: 6%
Population Mitotic Cells (%) [6]: 76%
Population Normal (%) [6]: 98%
Population Pyknosed Nuclei (%) [6]: 11%
Population Tubulin-Different-Phenotype (%) [6]: 42%
Total Cell Count [6]: 183
Population Apoptotic (%) [7]: 66%
Population Fragmented Nuclei (%) [7]: 22%
Population Healthy Nuclei (%) [7]: 61%
Population Hoechst High Intensity Objects (%) [7]: 1%
Population Membrane Permeable-Phenotype (%) [7]: 0%
Population Mitochondria Different-Phenotype (%) [7]: 19%
Population Mitotic Cells (%) [7]: 33%
Population Normal (%) [7]: 98%
Population Pyknosed Nuclei (%) [7]: 15%
Population Tubulin-Different-Phenotype (%) [7]: 93%
Total Cell Count [7]: 214
Population Apoptotic (%) [8]: 61%
Population Fragmented Nuclei (%) [8]: 27%
Population Healthy Nuclei (%) [8]: 59%
Population Hoechst High Intensity Objects (%) [8]: 4%
Population Membrane Permeable-Phenotype (%) [8]: 2%
Population Mitochondria Different-Phenotype (%) [8]: 7%
Population Mitotic Cells (%) [8]: 38%
Population Normal (%) [8]: 95%
Population Pyknosed Nuclei (%) [8]: 13%
Population Tubulin-Different-Phenotype (%) [8]: 95%
Total Cell Count [8]: 248
Population Apoptotic (%) [9]: 75%
Population Fragmented Nuclei (%) [9]: 27%
Population Healthy Nuclei (%) [9]: 67%
Population Hoechst High Intensity Objects (%) [9]: 3%
Population Membrane Permeable-Phenotype (%) [9]: 0%
Population Mitochondria Different-Phenotype (%) [9]: 0%
Population Mitotic Cells (%) [9]: 25%
Population Normal (%) [9]: 96%
Population Pyknosed Nuclei (%) [9]: 5%
Population Tubulin-Different-Phenotype (%) [9]: 24%
Total Cell Count [9]: 156
Population Apoptotic (%) [10]: 35%
Population Fragmented Nuclei (%) [10]: 30%
Population Healthy Nuclei (%) [10]: 59%
Population Hoechst High Intensity Objects (%) [10]: 4%
Population Membrane Permeable-Phenotype (%) [10]: 5%
Population Mitochondria Different-Phenotype (%) [10]: 3%
Population Mitotic Cells (%) [10]: 64%
Population Normal (%) [10]: 95%
Population Pyknosed Nuclei (%) [10]: 10%
Population Tubulin-Different-Phenotype (%) [10]: 36%
Total Cell Count [10]: 178
Population Apoptotic (%) [11]: 62%
Population Fragmented Nuclei (%) [11]: 27%
Population Healthy Nuclei (%) [11]: 59%
Population Hoechst High Intensity Objects (%) [11]: 6%
Population Membrane Permeable-Phenotype (%) [11]: 0%
Population Mitochondria Different-Phenotype (%) [11]: 7%
Population Mitotic Cells (%) [11]: 37%
Population Normal (%) [11]: 93%
Population Pyknosed Nuclei (%) [11]: 12%
Population Tubulin-Different-Phenotype (%) [11]: 91%
Total Cell Count [11]: 230
Population Apoptotic (%) [12]: 63%
Population Fragmented Nuclei (%) [12]: 31%
Population Healthy Nuclei (%) [12]: 60%
Population Hoechst High Intensity Objects (%) [12]: 5%
Population Mitochondria Different-Phenotype (%) [12]: 1%
Population Mitotic Cells (%) [12]: 36%
Population Normal (%) [12]: 94%
Population Pyknosed Nuclei (%) [12]: 7%
Population Tubulin-Different-Phenotype (%) [12]: 86%
Total Cell Count [12]: 293
